Columns and labels:
Assay type in all cases: functional
NCI-H460 = assay: Cytotoxicity against human NCI-H460 cells assessed as cell growth at 100 nM after 48 hrs by sulforhodamine B assay; settings: NCI-H460, 48 h, read-out: Activity
SF-268 [1] = assay: Cytotoxicity against human SF268 cells assessed as cell growth at 0.01 uM after 48 hrs by sulforhodamine B assay; settings: SF-268, 48 h, read-out: Activity
SK-MEL-5 = assay: Cytotoxicity against human SK-MEL-5 cells assessed as cell growth at 0.01 uM after 48 hrs by sulforhodamine B assay; settings: SK-MEL-5, 48 h, read-out: Activity
786-0 = assay: Cytotoxicity against human 786-0 cells assessed as cell growth at 0.01 uM after 48 hrs by sulforhodamine B assay; settings: 786-0, 48 h, read-out: Activity
Method in brief: (§1)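 NCI-60 five-dose screen. Cells were grown in RPMI 1640 with 5% FBS and 2 mM L-glutamine, plated at 5000–40,000 cells/well and preincubated for 24 h. Time-zero plates were TCA-fixed. DMSO-solubilized drug was added at five concentrations (10-fold or ½-log serial dilutions) for 48 h at 37 °C, 5% CO2. Cells were TCA-fixed, stained with 0.4% SRB and read at 515 nm. Percent growth used time-zero, control and test absorbances.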

UO-31 = assay: Cytotoxicity against human UO31 cells assessed as cell growth at 100 nM after 48 hrs by sulforhodamine B assay; settings: UO-31, 48 h, read-out: Activity
SF-268 [2] = assay: Cytotoxicity against human SF268 cells assessed as cell growth at 1 uM after 48 hrs by sulforhodamine B assay; settings: SF-268, 48 h, read-out: Activity
OVCAR-5 [3] = assay: Cytotoxicity against human OVCAR5 cells assessed as cell growth at 100 nM after 48 hrs by sulforhodamine B assay; settings: OVCAR-5, 48 h, read-out: Activity
CCRF-CEM = assay: Cytotoxicity against human CCRF-CEM cells assessed as cell growth at 0.001 uM after 48 hrs by sulforhodamine B assay; settings: read-out: Activity; method in brief: as §1
K562 = assay: Cytotoxicity against human K562 cells assessed as cell growth at 10 uM after 48 hrs by sulforhodamine B assay; settings: K562, 48 h, read-out: Activity
OVCAR-5 [4] = assay: Cytotoxicity against human OVCAR5 cells assessed as cell growth at 10 uM after 48 hrs by sulforhodamine B assay; settings: OVCAR-5, 48 h, read-out: Activity
HCT-15 = assay: Cytotoxicity against human HCT15 cells assessed as cell growth at 0.01 uM after 48 hrs by sulforhodamine B assay; settings: HCT-15, 48 h, read-out: Activity
UACC-257 = assay: Cytotoxicity against human UACC257 cells assessed as cell growth at 0.001 uM after 48 hrs by sulforhodamine B assay; settings: UACC-257, 48 h, read-out: Activity
IGROV-1 = assay: Cytotoxicity against human IGROV1 cells assessed as cell growth at 0.01 uM after 48 hrs by sulforhodamine B assay; settings: IGROV-1, 48 h, read-out: Activity
OVCAR-5 [5] = assay: Growth inhibition of human OVCAR5 cells after 48 hrs by sulforhodamine B assay; settings: OVCAR-5, 48 h; for CC50: read-out: LC50 (the source's name)
Method in brief: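 NCI 60-cell screen, five-dose mode. Cells grown in RPMI 1640 with 5% FBS and 2 mM L-glutamine and plated at 5000-40,000 cells/well according to doubling time. After 24 h preincubation, a Tz plate was TCA-fixed. Five concentrations (10-fold or 1/2 log dilutions) were applied for 48 h at 37 °C. SRB staining read at 515 nm. IC50 taken from [(Ti-Tz)/(C-Tz)]×100 = 50.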

SW-620 = assay: Cytotoxicity against human SW620 cells assessed as cell growth at 10 uM after 48 hrs by sulforhodamine B assay; settings: SW-620, 48 h, read-out: Activity
OVCAR-8 = assay: Cytotoxicity against human OVCAR8 cells assessed as cell growth at 1 uM after 48 hrs by sulforhodamine B assay; settings: OVCAR-8, 48 h, read-out: Activity
LOX IMVI = assay: Cytotoxicity against human LOXIMVI cells assessed as cell growth at 100 nM after 48 hrs by sulforhodamine B assay; settings: read-out: Activity
OVCAR-4 = assay: Cytotoxicity against human OVCAR4 cells assessed as cell growth at 1 uM after 48 hrs by sulforhodamine B assay; settings: OVCAR-4, 48 h, read-out: Activity
A498 = assay: Cytotoxicity against human A498 cells assessed as cell growth at 1 uM after 48 hrs by sulforhodamine B assay; settings: A498, 48 h, read-out: Activity; method in brief: as §1
OVCAR-3 [6] = assay: Cytotoxicity against human OVCAR-3 cells assessed as cell growth at 10 uM after 48 hrs by sulforhodamine B assay; settings: OVCAR-3, 48 h, read-out: Activity
OVCAR-3 [7] = assay: Cytotoxicity against human OVCAR-3 cells assessed as cell growth at 10 uM; settings: read-out: Activity
Method in brief: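 NCI-60 screen: cells grown in RPMI 1640 with 5% FBS and 2 mM L-glutamine, plated at 5000–40,000 cells/well according to doubling time, and preincubated 24 h at 37 °C, 5% CO2. The single 10 µM dose (DMSO stock) was added, then incubated 48 h. Cells were TCA-fixed and stained with 0.4% SRB, read at 515 nm, and growth % calculated against time-zero and control plates.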

NCI-H522 = assay: Cytotoxicity against human NCI-H522 cells assessed as cell growth at 0.001 uM after 48 hrs by sulforhodamine B assay; settings: NCI-H522, 48 h, read-out: Activity
HCC 2998 = assay: Cytotoxicity against human HCC2998 cells assessed as cell growth at 0.001 uM after 48 hrs by sulforhodamine B assay; settings: HCC 2998, 48 h, read-out: Activity
DU-145 = assay: Cytotoxicity against human DU145 cells assessed as cell growth at 1 uM after 48 hrs by sulforhodamine B assay; settings: DU-145, 48 h, read-out: Activity
SK-OV-3 = assay: Cytotoxicity against human SKOV3 cells assessed as cell growth at 0.01 uM after 48 hrs by sulforhodamine B assay; settings: SK-OV-3, 48 h, read-out: Activity
BT-549 = assay: Cytotoxicity against human BT549 cells assessed as cell growth at 10 uM; settings: read-out: Activity
Method in brief: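 Single-dose NCI-60 screen at 10 µM. Cells were grown in RPMI 1640 with 5% FBS and 2 mM L-glutamine, then treated for 48 h at 37 °C. Protein was measured by SRB staining with absorbance at 515 nm. Percentage growth was recorded, and inhibition percentage was calculated as 100 minus growth percentage.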

HL-60(TB) = assay: Cytotoxicity against human HL-60(TB) cells assessed as cell growth at 100 nM after 48 hrs by sulforhodamine B assay; settings: HL-60, 48 h, read-out: Activity
Method in brief: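 NCI 60-cell panel. Cells are grown in RPMI 1640 with 5% FBS and 2 mM L-glutamine, seeded at 5000–40,000 cells/well according to doubling time, and preincubated 24 h. Time-zero plates are TCA-fixed. Compound from DMSO stock is given at five 10-fold or 1/2-log concentrations for 48 h at 37 °C, 5% CO2. Suspension cells are fixed with 80% TCA (final 16%) and SRB-stained, with absorbance at 515 nm. Percent growth is derived from Tz, control and test readings.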

SMILES	growth at 0.1 µM (NCI-H460) [%]	growth at 0.01 µM (SF-268 [1]) [%]	growth at 0.01 µM (SK-MEL-5) [%]	growth at 0.01 µM (786-0) [%]	growth at 0.1 µM (UO-31) [%]	growth at 1 µM (SF-268 [2]) [%]	growth at 0.1 µM (OVCAR-5 [3]) [%]	growth at 0.001 µM (CCRF-CEM) [%]	growth at 10 µM (K562) [%]	growth at 10 µM (OVCAR-5 [4]) [%]	growth at 0.01 µM (HCT-15) [%]	growth at 0.001 µM (UACC-257) [%]	growth at 0.01 µM (IGROV-1) [%]	GI50 (OVCAR-5 [5]) [µM]	TGI (OVCAR-5 [5]) [µM]	CC50 (OVCAR-5 [5]) [µM]	growth at 10 µM (SW-620) [%]	growth at 1 µM (OVCAR-8) [%]	growth at 0.1 µM (LOX IMVI) [%]	growth at 1 µM (OVCAR-4) [%]	further results
Cc1cc(O)cc(-c2nn(CC#N)cc2-c2ccnc(-c3ccc(Oc4ccccc4)cc3)c2)c1	99	91	93	95	85	22	82	96	-2	-89	96	95	83	4.84	19.2	48.3	-100	-30	103	21	growth at 1 µM (A498): 26%; growth at 10 µM (OVCAR-3 [6]): -100%; growth at 10 µM (OVCAR-3 [7]): 96%; growth at 0.001 µM (NCI-H522): 83%; growth at 0.001 µM (HCC 2998): 96%; growth at 1 µM (DU-145): -14%; growth at 0.01 µM (SK-OV-3): 98%; growth at 10 µM (BT-549): 76.1%; growth at 0.1 µM (HL-60(TB)): 92%
COc1cc(C)cc(-c2nn(CC#N)cc2-c2ccc(-c3cccc(C(C)=O)c3)nc2)c1	84	94	91	97	79	23	68	96	9	-18	100	94	92	2.43	33.9	> 100	-11	14	82	19	growth at 1 µM (A498): -21%; growth at 10 µM (OVCAR-3 [6]): -64%; growth at 10 µM (OVCAR-3 [7]): 12.5%; growth at 0.001 µM (NCI-H522): 85%; growth at 0.001 µM (HCC 2998): 87%; growth at 1 µM (DU-145): -38%; growth at 0.01 µM (SK-OV-3): 101%; growth at 10 µM (BT-549): 25.4%; growth at 0.1 µM (HL-60(TB)): 66%
Cc1cc(O)cc(-c2nn(CC#N)cc2-c2ccnc(-c3ccc(N(C)C)cc3)c2)c1	90	90	90	88	82	17	97	97	-6	-18	92	96	94	1.49	60.4	> 100	-33	27	101	27	growth at 1 µM (A498): 5%; growth at 10 µM (OVCAR-3 [6]): -70%; growth at 10 µM (OVCAR-3 [7]): 41.9%; growth at 0.001 µM (NCI-H522): 87%; growth at 0.001 µM (HCC 2998): 91%; growth at 1 µM (DU-145): -7%; growth at 0.01 µM (SK-OV-3): 98%; growth at 10 µM (BT-549): 31.8%; growth at 0.1 µM (HL-60(TB)): 98%
COc1cc(C)cc(-c2c(-c3ccnc(-c4ccc(C(C)=O)cc4)c3)cnn2CC#N)c1	87	96	94	98	78	15	89	96	15	72	95	95	94	> 100	> 100	> 100	14	8	85	27	growth at 1 µM (A498): 17%; growth at 10 µM (OVCAR-3 [6]): -17%; growth at 10 µM (OVCAR-3 [7]): 100%; growth at 0.001 µM (NCI-H522): 86%; growth at 0.001 µM (HCC 2998): 95%; growth at 1 µM (DU-145): 16%; growth at 0.01 µM (SK-OV-3): 98%; growth at 10 µM (BT-549): 60%; growth at 0.1 µM (HL-60(TB)): 88%
COc1cc(C)cc(-c2c(-c3ccnc(-c4ccc(N(C)C)cc4)c3)cnn2CC#N)c1	-43	29	19	55	45	24	53	95	-5	97	12	89	-3	> 100	> 100	> 100	11	12	19	31	growth at 1 µM (A498): 17%; growth at 10 µM (OVCAR-3 [6]): 1%; growth at 10 µM (OVCAR-3 [7]): 27%; growth at 0.001 µM (NCI-H522): 96%; growth at 0.001 µM (HCC 2998): 96%; growth at 1 µM (DU-145): -47%; growth at 0.01 µM (SK-OV-3): 47%; growth at 10 µM (BT-549): -26.5%; growth at 0.1 µM (HL-60(TB)): -26%
COc1cc(C)cc(-c2nn(CC#N)cc2-c2ccnc(-c3ccc(N(C)C)cc3)c2)c1	8	90	104	96	39	-2	79	97	3	15	92	90	101	3.98	> 100	> 100	11	14	39	21	growth at 1 µM (A498): -26%; growth at 10 µM (OVCAR-3 [6]): -42%; growth at 10 µM (OVCAR-3 [7]): 2.79%; growth at 0.001 µM (NCI-H522): 77%; growth at 0.001 µM (HCC 2998): 106%; growth at 1 µM (DU-145): -40%; growth at 0.01 µM (SK-OV-3): 102%; growth at 10 µM (BT-549): -28.5%; growth at 0.1 µM (HL-60(TB)): -3%

From ChEMBL document CHEMBL1165950, “Design and synthesis of new potent anticancer pyrazoles with high FLT3 kinase inhibitory selectivity” (Bioorg Med Chem, 2010)
